Reference: ChEMBL document CHEMBL4145686, “Discovery of a Potent and Selective Steroidal Glucocorticoid Receptor Antagonist (ORIC-101)” (J Med Chem, 2018)
Active and inactive are the calls of the source. The calls are words filed in the database; no cut-off is given here.

How the values were obtained:
[1] = Oral bioavailability in rat at 5 mg/kg; type: ADME, organism-based; settings: in vivo
[2] = Unbound fraction in human plasma; type: ADME, cell-free
[3] = target: T1, Glucocorticoid receptor (Sus scrofa, UniProt Q9N1U3); experiment: (§1) Antagonist activity at GR in mini pig PBMC assessed as reduction in dexamethasone-induced GILZ gene expression incubated for 24 hrs by RT-qPCR method; type: cell-based
T1 sequence (Q9N1U3 whole entry): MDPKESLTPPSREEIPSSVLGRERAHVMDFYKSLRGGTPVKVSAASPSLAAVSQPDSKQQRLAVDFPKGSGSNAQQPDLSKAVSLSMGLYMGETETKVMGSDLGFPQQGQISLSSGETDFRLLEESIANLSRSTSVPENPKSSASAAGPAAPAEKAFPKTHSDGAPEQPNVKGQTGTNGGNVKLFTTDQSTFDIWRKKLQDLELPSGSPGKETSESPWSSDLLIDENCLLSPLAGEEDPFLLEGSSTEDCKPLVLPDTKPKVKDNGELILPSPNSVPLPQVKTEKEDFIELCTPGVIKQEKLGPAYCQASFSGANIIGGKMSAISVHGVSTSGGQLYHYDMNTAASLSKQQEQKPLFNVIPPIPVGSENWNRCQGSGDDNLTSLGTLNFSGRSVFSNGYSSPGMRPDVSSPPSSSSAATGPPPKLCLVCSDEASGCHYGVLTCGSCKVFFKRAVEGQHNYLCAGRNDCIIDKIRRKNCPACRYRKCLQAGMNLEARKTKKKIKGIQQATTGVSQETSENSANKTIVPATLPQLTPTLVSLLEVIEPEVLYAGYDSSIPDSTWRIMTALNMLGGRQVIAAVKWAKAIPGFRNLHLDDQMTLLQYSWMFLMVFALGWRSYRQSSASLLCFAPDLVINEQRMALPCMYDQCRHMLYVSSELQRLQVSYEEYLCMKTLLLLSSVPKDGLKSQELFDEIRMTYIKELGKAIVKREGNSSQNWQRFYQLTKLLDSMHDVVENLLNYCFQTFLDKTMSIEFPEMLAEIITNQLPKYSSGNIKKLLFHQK

[4] = target: T2, Glucocorticoid receptor (Sus scrofa) (UniProt Q9N1U3); experiment: as §1; type: cell-based
T2 sequence (whole entry): T1 sequence (Q9N1U3 whole entry)

[5] = target: T3, Glucocorticoid receptor (Canis lupus familiaris, UniProt A0A8C0QLS2); experiment: Antagonist activity at GR in dog PBMC assessed as reduction in dexamethasone-induced GILZ gene expression incubated for 6 hrs by RT-qPCR method; type: cell-based
T3 sequence (A0A8C0QLS2 whole entry): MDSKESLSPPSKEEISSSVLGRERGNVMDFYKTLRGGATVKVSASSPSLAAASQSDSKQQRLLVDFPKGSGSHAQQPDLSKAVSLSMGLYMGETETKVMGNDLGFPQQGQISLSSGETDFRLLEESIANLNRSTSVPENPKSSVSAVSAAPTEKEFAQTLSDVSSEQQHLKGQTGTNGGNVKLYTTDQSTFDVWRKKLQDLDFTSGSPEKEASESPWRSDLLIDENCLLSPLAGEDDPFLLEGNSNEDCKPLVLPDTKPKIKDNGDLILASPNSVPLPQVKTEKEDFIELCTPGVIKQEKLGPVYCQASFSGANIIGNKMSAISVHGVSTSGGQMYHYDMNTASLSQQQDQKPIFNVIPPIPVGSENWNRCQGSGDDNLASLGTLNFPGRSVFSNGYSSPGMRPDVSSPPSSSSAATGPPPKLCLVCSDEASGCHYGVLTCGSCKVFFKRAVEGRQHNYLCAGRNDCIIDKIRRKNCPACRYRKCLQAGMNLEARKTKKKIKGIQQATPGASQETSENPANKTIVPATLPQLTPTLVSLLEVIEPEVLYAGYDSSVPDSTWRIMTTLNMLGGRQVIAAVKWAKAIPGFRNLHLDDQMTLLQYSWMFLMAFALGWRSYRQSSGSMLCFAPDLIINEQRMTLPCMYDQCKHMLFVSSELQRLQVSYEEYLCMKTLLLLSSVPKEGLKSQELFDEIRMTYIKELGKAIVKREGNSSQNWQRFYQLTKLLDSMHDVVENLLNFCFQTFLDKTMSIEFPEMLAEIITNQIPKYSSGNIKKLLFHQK

[6] = Unbound fraction in human plasma relative to mifepristone; type: ADME, cell-free
[7] = Oral bioavailability in mouse at 5 mg/kg; type: ADME, organism-based; settings: in vivo
[8] = target: Cytochrome P450 3A4 (Homo sapiens, UniProt P08684); experiment: Inhibition of CYP3A4 (unknown origin) using midazolam as substrate; type: ADME
[9] = Antagonist activity at GR in monkey PBMC assessed as reduction in dexamethasone-induced FKBP5 gene expression incubated for 6 hrs by RT-qPCR method; type: cell-based; settings: Macaca mulatta
[10] = target: T4, Cytochrome P450 2C8 (Homo sapiens, UniProt P10632); experiment: Inhibition of CYP2C8 (unknown origin) using […] as substrate; type: ADME
T4 sequence (P10632 whole entry): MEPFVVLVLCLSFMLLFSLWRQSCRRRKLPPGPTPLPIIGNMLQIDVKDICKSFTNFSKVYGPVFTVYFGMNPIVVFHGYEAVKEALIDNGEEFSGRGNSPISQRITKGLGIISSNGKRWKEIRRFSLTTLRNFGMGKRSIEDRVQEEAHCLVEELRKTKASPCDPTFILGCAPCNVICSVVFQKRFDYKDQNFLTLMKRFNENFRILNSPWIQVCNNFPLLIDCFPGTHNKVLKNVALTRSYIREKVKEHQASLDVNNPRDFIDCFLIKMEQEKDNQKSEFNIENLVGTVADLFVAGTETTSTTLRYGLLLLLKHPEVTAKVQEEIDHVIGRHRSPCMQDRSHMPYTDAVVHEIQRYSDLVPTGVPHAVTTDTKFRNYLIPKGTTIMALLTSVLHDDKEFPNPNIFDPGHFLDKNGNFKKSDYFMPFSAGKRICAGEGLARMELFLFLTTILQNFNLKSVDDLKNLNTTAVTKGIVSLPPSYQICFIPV

[11] = system: OVCAR-5; experiment: Potentiation of gemcitabine-induced antitumor activity against human OVCAR5 cells xenografted in chronic cortisol treated nude mouse assessed as reduction in tumor volume at 75 mg/kg, po BID dosed via gavage co-treated with gencitabine at 100 mg/kg dosed every 3 days for 4 doses; type: functional, organism-based
Procedure, shortened: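 Cortisol given in drinking water at 100 mg/L before tumor implantation and throughout the study. Mice bearing established OVCAR5 xenografts, n = 10 per group. Gemcitabine 100 mg/kg and carboplatin 60 mg/kg given every 3 days for 4 doses. Antagonist given at 75 mg/kg twice daily by oral gavage for the whole study. Tumor volume tracked, mean ± SEM, with significance assessed on day 21.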

[12] = Clearance in mouse at 0.5 mg/kg, iv; type: ADME, organism-based; settings: in vivo
[13] = system: Mus musculus; experiment: In-vivo antagonist activity at GR in nude mouse xenografted with human OVCAR5 cells assessed as reduction in dexamethasone-induced FKBP5 gene expression at 25 to 75 mg/kg, po dosed as gavage and measured after 6 hrs by RT-qPCR method; type: functional, organism-based
Procedure, shortened: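 OVCAR5 xenograft mice received dexamethasone 0.5 mg/kg by intraperitoneal injection with or without a single oral gavage dose of the antagonist at 25, 50 or 75 mg/kg. Tumors and plasma collected 6 h later. Tumor FKBP5 mRNA measured by RT-qPCR. Unbound plasma concentration of the antagonist determined, n = 4 mice per group. FKBP5 effects tested by one-way ANOVA with Dunnett's test versus the vehicle group.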

Chain of Cytochrome P450 3A4 (P08684 whole entry): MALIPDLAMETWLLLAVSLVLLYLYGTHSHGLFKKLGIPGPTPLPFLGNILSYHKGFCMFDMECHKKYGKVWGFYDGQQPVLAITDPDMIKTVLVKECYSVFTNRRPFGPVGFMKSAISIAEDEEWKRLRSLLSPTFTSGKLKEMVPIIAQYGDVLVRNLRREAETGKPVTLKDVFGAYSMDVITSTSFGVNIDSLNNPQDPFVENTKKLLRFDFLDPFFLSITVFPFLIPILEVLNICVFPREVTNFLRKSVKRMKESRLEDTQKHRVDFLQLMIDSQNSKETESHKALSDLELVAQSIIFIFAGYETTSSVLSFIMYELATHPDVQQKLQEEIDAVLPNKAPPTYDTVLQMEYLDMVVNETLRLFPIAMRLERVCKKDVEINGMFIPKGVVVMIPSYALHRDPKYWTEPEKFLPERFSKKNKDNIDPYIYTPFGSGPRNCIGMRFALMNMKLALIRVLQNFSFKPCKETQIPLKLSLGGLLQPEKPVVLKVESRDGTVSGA

## CC(C)N(C)c1ccc([C@H]2C[C@@]3(C)[C@@H](CC[C@@]3(O)C#CC(C)(C)C)[C@@H]3CCC4=CC(=O)CC[C@@H]4[C@H]32)cc1
[1]
  bioavailability: 24%
[2]
  fraction unbound: 0.14
[3]
  IC50: 0.181 µM
[4]
  inhibition: Dose-dependent effect
[5]
  IC50: 0.0343 µM
[6]
  Ratio: 10
[7]
  bioavailability: 21%
[8]
  IC50: 1.6 µM
[9]
  IC50: 0.0111 µM
[10]
  IC50: > 10 µM
[11]
  Activity: Active
[12]
  clearance: 1.63 L/h/kg
[13]
  inhibition: Dose-dependent effect
